Screening data as filed in PubChem BioAssay.
ERAP1 inh – inhibitors of human ERAP1 aminopeptidase; actives 0.15% (n = 340,000); recombinant ERAP1, Leu-AMC fluorescence, 60 min; inhibition, % at 10.7 µM; Q9NZ08;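 active = mean replicate inhibition of at least 30%, or all replicates individually reaching that 30% level; inactive = mean below 30% and not every replicate reaching it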;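 also: 0% = neutral control wells and 100% = L-leucinethiol positive control wells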
Target sequence (Q9NZ08 whole entry, looked up): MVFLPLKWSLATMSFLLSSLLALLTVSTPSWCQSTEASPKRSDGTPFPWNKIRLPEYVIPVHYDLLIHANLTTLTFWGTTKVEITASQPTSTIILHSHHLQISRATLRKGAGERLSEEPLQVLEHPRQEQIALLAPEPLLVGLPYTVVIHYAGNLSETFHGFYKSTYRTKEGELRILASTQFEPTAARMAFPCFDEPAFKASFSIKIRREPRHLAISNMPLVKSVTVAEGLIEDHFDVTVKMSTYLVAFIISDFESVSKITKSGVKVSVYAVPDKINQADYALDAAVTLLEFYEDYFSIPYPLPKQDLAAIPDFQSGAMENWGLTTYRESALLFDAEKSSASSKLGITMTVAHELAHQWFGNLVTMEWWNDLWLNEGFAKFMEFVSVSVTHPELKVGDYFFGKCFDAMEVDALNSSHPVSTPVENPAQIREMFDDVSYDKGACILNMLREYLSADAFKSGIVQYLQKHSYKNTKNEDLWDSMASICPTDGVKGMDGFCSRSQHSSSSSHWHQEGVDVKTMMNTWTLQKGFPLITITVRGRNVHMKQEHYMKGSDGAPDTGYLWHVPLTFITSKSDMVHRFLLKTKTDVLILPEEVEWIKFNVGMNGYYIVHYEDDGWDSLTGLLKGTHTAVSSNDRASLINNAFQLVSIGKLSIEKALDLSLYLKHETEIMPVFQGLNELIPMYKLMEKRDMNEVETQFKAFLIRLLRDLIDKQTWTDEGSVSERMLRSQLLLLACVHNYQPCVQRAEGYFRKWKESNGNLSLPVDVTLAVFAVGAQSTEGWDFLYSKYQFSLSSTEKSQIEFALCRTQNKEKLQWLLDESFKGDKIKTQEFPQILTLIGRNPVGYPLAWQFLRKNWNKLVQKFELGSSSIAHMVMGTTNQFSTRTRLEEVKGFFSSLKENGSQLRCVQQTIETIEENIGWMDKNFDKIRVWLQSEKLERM
INS-1E GSIS act – GLuc luminescence reporter in INS-1E cells, primary screen for activators of glucose-dependent secretion of insulin | AID 743287 | actives 0.61% (n = 370,000) | INS-1E GLuc reporter insulin secretion, 2-3 h | activation, % at 16.6 µM;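 active = lowest replicate activation of at least 40%, so every replicate reaches that level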;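 also: 0% = median of neutral control wells and 100% = median of IBMX positive control wells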
F508del corr – CFTR F508del correction in bronchial cells; activity (quench increase), % at 7.58 µM; CFBE cells, YFP halide quenching; stimulated with forskolin plus potentiator P3; % fluorescence drop versus neutral controls; actives 0.36% (n = 350,000); AID 720511;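 active = mean added fluorescence quench of at least 8% versus neutral control, with both replicates also reaching 8%; inconclusive = only one of the mean or replicate conditions met; inactive = mean below 8% and not both replicates reaching 8%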;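 also: cells transiently co-express mutant CFTR-F508del with the halide-sensitive YFP; corrector assay measuring rescue of mutant channel to the surface after 24 h compound exposure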
E-sel inducer – induces E-selectin expression in human endothelial cells; P16581; HUVEC E-selectin immunofluorescence imaging; normalized: neutral wells 0, TNF-alpha wells 100; activation, % at 7.58 µM; actives 0.37% (n = 260,000); AID 686992;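 active = mean E-selectin-positive cell signal at least 10% of the positive control, reached in at least 60% of replicates, without over 20% cell loss; inconclusive = no rule given, readout overlaps actives, possibly toxicity-flagged; inactive = the rest, including those meeting only one limit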
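Material: HUVEC primary endothelial cells; Amount: 3,000 cells per well; Dosing: single concentration; Medium: EGM-2 growth medium on 0.1% gelatin-coated wells; Read-out basis: percent E-selectin-positive cells; Signal: immunofluorescence imaging; Control set: TNF-alpha, DMSO.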
DENV2 CPE rescue – inhibitors of DENV2 cytopathic effect; DENV2-infected cells, cytopathic effect rescue, plate reader; CPE inhibition, % at 9.99 µM; actives 1.7% (n = 350,000); in the data active = CPE inhibition above about 20%, passing the limit was not always enough; inconclusive = no clear call, values can overlap the other calls; tested in BHK-21 cells;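 also: 0% = median of neutral control wells and 100% = median of positive control wells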
miR-122 sensor – blocks miR-122 activity in Huh7 sensor cells. Huh7 miR-122 Renilla luciferase sensor, 48 h; neutral wells = 0, positive control = 100. activation (reporter increase), % at 12.5 µM. actives 0.3% (n = 340,000). AID 602342;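 active = mean replicate activation score at least 90 and every replicate individually at or above 90; inconclusive = only one of the two criteria met; inactive = neither criterion met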;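 also: higher luciferase means less miR-122 activity so hits act as miR-122 inhibitors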
* = called active by the depositor; ? = inconclusive; nt = not tested or not shown; [ ] = another dose, or the depositor's remark. Most compounds without a hit are left out; they make up all but 2.6% or so of the library.

SMILES	ERAP1 inh	INS-1E GSIS act	F508del corr	E-sel inducer	DENV2 CPE rescue	miR-122 sensor
CCCNC(=O)N1[C@H](CO)[C@H](c2ccccc2)C12CN(C(=O)C1CCCCC1)C2	nt	-1	0	0	14	nt
CCOP(=O)(OCC)c1ccc2c(c1)C(=O)c1ccccc1CC2	2	6	-3	0	46*	6
CC(=O)c1cccc(N(CC(=O)NC2CCCCC2)C(=O)Cn2nnc(-c3ccccc3)n2)c1	1	61*	1	nt	9	2
CCCC#Cc1ccc([C@@H]2[C@@H](CO)N3CCCCN(Cc4cncnc4)C[C@@H]23)cc1	-1	4	1	0	26*	0[16.7 µM]
CN(Cc1ccco1)c1ncnc2ccc(-c3ccc4c(c3)OCO4)cc12	-3	nt	-4	1	nt	nt
CN(C)S(=O)(=O)c1cccc(NC(=O)CSc2nc3c(cc2C#N)C(=O)CC(C)(C)C3)c1	-2	0	nt	nt	-5	nt
C[C@@H]1CN([C@H](C)CO)C(=O)c2cc(NC(=O)CCN3CCOCC3)ccc2O[C@@H]1CN(C)C(=O)Nc1ccc2c(c1)OCO2	-2	6	-1	-3	50*	1[16.7 µM]
CCS(=O)(=O)N1CC2(CN(C)[C@H](CO)c3c2c2ccc(OC)cc2n3C)C1	-1	-2	2	0	3	nt
CO[C@@H]1CN(C)C(=O)c2ccc(NC(=O)C3CCOCC3)cc2OC[C@@H](C)N(CC2CCCCC2)C[C@H]1C	3	4	0	1	54*	nt
CC1(C)Cc2c(c(N3CCOCC3)nc3sc4c(NCCN)ncnc4c23)CO1	2	52*	2	nt	5	nt
COc1ccc(NC(=O)N(C)C[C@H]2Oc3ccc(NC(=O)CCCCCC(=O)Nc4ccccc4N)cc3CC(=O)N([C@@H](C)CO)C[C@H]2C)cc1	0	21	2	32*	9	-4[16.7 µM]
CN1CCN(C(=O)[C@H]2[C@H](CO)[C@H]3Cn4c(cccc4=O)[C@@H]2N3Cc2ccncc2)CC1	0	-5	nt	0	12	nt
O=C(NC1CC1)c1ccc(NC(=O)C2CCC2)cc1	-1	nt	-2	nt	1	3
COc1cccc(S(=O)(=O)N[C@H]2C=C[C@@H](CC(=O)NCc3ccncc3)O[C@H]2CO)c1	0	-4	-3	0	1	nt
CC(C)NC(=O)N(C)C[C@@H]1OCCCC[C@@H](C)Oc2ccc(NS(=O)(=O)c3cccs3)cc2C(=O)N([C@H](C)CO)C[C@@H]1C	7	16	1	nt	55*	-3[16.7 µM]
C[C@@H]1CN([C@H](C)CO)S(=O)(=O)c2ccc(-c3ccccc3)cc2O[C@@H]1CN(C)Cc1ccncc1	3	-12	1	0	-14	2[16.7 µM]
COC(=O)[C@@H]1[C@@H](CO)[C@@H]2Cn3c(ccc(-c4cccc(F)c4)c3=O)[C@@H]2N1S(C)(=O)=O	1	6	nt	0	7	nt
O=C([C@H]1[C@H](CO)[C@H]2Cn3c(cccc3=O)[C@@H]1N2CC1CCCCC1)N1CCOCC1	0	6	nt	0	63*	nt
Cc1cccc(N(C(=O)Cn2nnc3ccccc32)C(C(=O)NC(C)(C)C)c2ccsc2)c1 (stereo not drawn)	0	8	-3	nt	24*	-2
CC(C)NC(=O)N(C)C[C@@H]1Oc2ccc(NC(=O)CCC(F)(F)F)cc2CC(=O)N([C@@H](C)CO)C[C@H]1C	2	0	0	113*	?	-3[16.7 µM]
C[C@H](CO)N1C[C@H](C)[C@H](CN(C)S(=O)(=O)c2ccc(Cl)cc2)Oc2ccc(NC(=O)NC3CCCCC3)cc2C1=O	-2	-29	3	436*	1	-8[16.7 µM]
C[n+]1c(-c2ccccc2)cc2c(=Cc3ccc([N+](=O)[O-])cc3)c3ccccc3n21	5	4	0	122*	-5	nt
COc1nc(Nc2ccccc2)nc(OC)n1	2	41*	0	4	-3	4
